Data on nine compounds can be found in ChEMBL document CHEMBL1139878, “Rapid evolution of 6-phenylpurine inhibitors of protein kinase B through structure-based design” (J Med Chem, 2007).

For assay [1], the target named is RAC-beta serine/threonine-protein kinase (Homo sapiens, UniProt P31751). The assay is described as follows: Inhibition of PKBbeta by radiometric filter binding assay.
The next assay deals with PC-3M. The assay is described as follows: Inhibition of PC3M cells by SRB assay after 96 hrs. The assay is classed as functional. The note with it: Homo sapiens.
Assay [2] has as its target cAMP-dependent protein kinase (PKA) (Homo sapiens, UniProt P22694+P17612+P22612). The assay is described as follows: Inhibition of PKA by radiometric filter binding assay. The assay is classed as protein assay.
For another assay, the system named is HCT-116. Nature of the assay: Inhibition of HCT116 cells by SRB assay after 96 hrs. In kind it is functional. The conditions noted are these: Homo sapiens, HCT-116, 96 h.
The subject of assay [3] is U-87 MG. The assay is described as follows: Inhibition of U87MG cells by SRB assay after 96 hrs. In kind it is functional, U-87MG ATCC. The conditions noted are these: Homo sapiens.
Assay [4] addresses T1, Serine/threonine-protein kinase AKT (Homo sapiens, UniProt P31751+Q9Y243+P31749). The assay is described as follows: Inhibition of GSK3-beta phosphorylation in PC3M cells after 1 hr by ELISA. In kind it is functional, cell-based.
The target of assay [5] is T1, Serine/threonine-protein kinase AKT. Nature of the assay: Inhibition of GSK3-beta phosphorylation in U87MG cells by ELISA. The assay is classed as functional, cell-based. The note with it: u-87mg atcc.
For assay [6], the system named is U-87 MG. Nature of the assay: Decrease in pGSK3-beta protein levels in U87MG cells after 1 hr by Western blotting. In kind it is functional, cell-based. The note with it: Homo sapiens; U-87MG ATCC. The essentials:
(§1)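 U87MG glioblastoma cells were treated for 1 h across a titration of inhibitor concentrations. Phosphorylation states of PI3K-PKB-mTOR pathway components were then read out by Western blot with phospho-specific antibodies.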

Assay [7] relates to U-87 MG. Nature of the assay: Decrease in pS6 protein levels in U87MG cells after 1 hr by Western blotting. The assay is classed as functional, cell-based. The note with it: Homo sapiens; U-87MG ATCC. The method in brief: as §1
Assay [8] concerns U-87 MG. Nature of the assay: Decrease in pFKHR protein levels in U87MG cells after 1 hr by Western blotting. In kind it is functional, cell-based. The note with it: Homo sapiens; U-87MG ATCC. The essentials:
as §1

For assay [9], the system named is U-87 MG. Nature of the assay: Increase in pSer473-PKB protein levels in U87MG cells after 1 hr by Western blotting. The conditions noted are these: Homo sapiens; U-87MG ATCC. The assay is classed as functional, cell-based. The essentials:
as §1

A further assay addresses T2, Cytochrome P450 1A2 (Homo sapiens, UniProt P05177).
T2 sequence (P05177 whole entry): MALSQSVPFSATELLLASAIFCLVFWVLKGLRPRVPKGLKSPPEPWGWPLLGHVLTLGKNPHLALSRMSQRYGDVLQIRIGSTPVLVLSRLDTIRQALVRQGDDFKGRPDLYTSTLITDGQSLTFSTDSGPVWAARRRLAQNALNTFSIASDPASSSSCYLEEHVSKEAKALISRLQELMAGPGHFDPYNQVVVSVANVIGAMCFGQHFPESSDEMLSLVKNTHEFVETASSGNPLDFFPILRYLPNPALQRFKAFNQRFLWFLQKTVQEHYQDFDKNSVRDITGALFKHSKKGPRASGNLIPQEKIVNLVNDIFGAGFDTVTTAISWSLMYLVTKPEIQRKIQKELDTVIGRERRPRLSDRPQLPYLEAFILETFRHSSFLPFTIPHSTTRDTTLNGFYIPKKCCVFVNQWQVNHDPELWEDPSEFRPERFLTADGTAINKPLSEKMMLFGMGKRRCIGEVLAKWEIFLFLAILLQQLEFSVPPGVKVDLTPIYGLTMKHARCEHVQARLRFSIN
Nature of the assay: Inhibition of CYP1A2. In kind it is ADME.

The target in a further assay is Cytochrome P450 2C9 (Homo sapiens, UniProt P11712). Nature of the assay: Inhibition of CYP2C9. The assay is classed as ADME.
Cytochrome P450 2C9, sequence (P11712 whole entry): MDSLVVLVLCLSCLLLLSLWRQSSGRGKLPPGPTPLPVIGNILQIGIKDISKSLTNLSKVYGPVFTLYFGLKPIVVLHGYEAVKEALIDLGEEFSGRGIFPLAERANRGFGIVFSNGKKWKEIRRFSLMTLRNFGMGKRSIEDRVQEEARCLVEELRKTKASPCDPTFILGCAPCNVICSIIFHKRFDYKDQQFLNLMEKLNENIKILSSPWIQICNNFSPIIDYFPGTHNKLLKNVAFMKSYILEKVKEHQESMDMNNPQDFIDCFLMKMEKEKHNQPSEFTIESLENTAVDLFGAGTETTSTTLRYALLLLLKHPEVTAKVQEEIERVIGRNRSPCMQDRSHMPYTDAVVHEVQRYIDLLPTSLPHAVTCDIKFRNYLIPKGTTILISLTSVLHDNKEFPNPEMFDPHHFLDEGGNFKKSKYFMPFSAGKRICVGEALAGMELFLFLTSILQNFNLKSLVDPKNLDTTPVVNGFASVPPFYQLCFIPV
The next assay addresses Cytochrome P450 2D6 (Homo sapiens, UniProt P10635). Nature of the assay: Inhibition of CYP2D6. The assay is classed as ADME.
The next assay addresses Cytochrome P450 3A4 (Homo sapiens, UniProt P08684). Nature of the assay: Inhibition of CYP3A4. The assay is classed as ADME.
For the next assay, the target named is Cytochrome P450 2C19 (Homo sapiens, UniProt P33261). The assay is described as follows: Inhibition of CYP2C19. In kind it is ADME.
Cytochrome P450 2C19, sequence (P33261 whole entry): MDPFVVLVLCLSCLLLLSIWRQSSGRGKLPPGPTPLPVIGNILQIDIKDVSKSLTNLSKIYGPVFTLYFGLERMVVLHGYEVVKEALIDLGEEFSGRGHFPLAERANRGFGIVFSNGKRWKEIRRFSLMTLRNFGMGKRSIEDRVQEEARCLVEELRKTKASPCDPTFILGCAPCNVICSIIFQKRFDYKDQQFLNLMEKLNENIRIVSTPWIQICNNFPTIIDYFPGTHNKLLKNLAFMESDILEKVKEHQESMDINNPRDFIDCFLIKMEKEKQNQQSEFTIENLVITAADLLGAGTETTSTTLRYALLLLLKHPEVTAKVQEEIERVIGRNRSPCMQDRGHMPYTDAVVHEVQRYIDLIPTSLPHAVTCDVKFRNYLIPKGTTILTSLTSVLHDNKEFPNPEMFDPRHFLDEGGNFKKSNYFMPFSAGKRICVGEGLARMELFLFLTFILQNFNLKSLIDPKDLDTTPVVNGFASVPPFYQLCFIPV

Active and inactive are the calls of the source. No cut-off for these calls is given here.

RAC-beta serine/threonine-protein kinase, sequence (P31751 whole entry): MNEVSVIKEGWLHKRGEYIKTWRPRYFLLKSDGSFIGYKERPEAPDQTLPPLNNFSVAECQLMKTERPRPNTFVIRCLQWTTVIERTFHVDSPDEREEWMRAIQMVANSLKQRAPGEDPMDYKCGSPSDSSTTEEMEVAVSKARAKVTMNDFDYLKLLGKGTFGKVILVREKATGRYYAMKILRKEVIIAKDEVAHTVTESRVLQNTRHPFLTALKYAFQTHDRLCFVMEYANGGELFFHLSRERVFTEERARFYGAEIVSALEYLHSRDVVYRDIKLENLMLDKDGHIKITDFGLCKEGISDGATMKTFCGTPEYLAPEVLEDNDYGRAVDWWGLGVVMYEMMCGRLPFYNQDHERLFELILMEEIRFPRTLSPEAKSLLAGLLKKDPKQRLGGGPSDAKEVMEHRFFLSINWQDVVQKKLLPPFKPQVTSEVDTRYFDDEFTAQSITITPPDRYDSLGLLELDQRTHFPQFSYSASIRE
Cytochrome P450 2D6, sequence (P10635 whole entry): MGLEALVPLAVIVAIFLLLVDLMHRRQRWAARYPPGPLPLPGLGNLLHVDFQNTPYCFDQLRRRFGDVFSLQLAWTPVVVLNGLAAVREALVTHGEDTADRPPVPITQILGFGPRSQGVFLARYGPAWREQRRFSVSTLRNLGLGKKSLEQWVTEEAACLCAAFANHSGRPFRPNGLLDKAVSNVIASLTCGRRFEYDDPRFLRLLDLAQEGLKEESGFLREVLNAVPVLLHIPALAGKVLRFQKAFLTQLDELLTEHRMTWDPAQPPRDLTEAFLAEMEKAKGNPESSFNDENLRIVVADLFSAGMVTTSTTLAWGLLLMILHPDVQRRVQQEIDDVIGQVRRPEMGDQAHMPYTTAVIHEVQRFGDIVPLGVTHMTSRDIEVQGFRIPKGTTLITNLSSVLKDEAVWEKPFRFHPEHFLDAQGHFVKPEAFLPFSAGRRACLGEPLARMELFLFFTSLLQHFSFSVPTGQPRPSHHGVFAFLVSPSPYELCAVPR
Cytochrome P450 3A4, sequence (P08684 whole entry): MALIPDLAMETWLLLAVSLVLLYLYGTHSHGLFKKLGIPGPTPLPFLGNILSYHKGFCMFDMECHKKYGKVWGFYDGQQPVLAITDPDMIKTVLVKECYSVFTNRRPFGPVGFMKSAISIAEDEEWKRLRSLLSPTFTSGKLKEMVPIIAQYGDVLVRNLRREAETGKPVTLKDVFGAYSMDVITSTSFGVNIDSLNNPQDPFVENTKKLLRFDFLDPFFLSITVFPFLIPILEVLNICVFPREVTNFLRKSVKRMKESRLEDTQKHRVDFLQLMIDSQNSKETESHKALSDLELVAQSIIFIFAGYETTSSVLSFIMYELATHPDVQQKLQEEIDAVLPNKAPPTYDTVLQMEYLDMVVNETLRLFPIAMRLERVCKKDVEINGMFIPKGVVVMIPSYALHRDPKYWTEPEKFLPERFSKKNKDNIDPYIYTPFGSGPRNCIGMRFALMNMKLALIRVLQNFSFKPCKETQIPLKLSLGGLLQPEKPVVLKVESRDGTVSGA

`NC(c1ccccc1)c1ccc(-c2ncnc3[nH]cnc23)cc1` (centres undefined) had an IC50 in [1] of 400 nM. In the assay on PC-3M, this compound came in with a GI50 of 32 µM.
On to `NC(c1ccc(Cl)cc1)c1ccc(-c2ncnc3[nH]cnc23)cc1` (centres undefined), for which the IC50 in assay [1] is 9 nM. Further, the GI50 with PC-3M is 28 µM.
As for `NCCc1ccc(-c2ncnc3[nH]cnc23)cc1`, the IC50 in assay [1] stood at 9500 nM.
As to `CNCc1ccc(-c2ncnc3[nH]cnc23)cc1`, the IC50 stood at 6900 nM in [1] and 5.2 µM in assay [2]. In addition, in the assay with PC-3M, the GI50 was over 50 µM.
For the compound `Clc1ccc(C2(c3ccc(-c4ncnc5[nH]cnc45)cc3)CCNCC2)cc1`, the IC50 in assay [2] was 0.033 µM; in [4] it was 6 µM; in assay [5], 1.9 µM; on Cytochrome P450 1A2 it was over 10 µM; against Cytochrome P450 2C9 it was over 10 µM; on Cytochrome P450 2D6, over 10 µM. Moreover, the IC50 came out at 10 µM against Cytochrome P450 3A4 and 1600 nM against Cytochrome P450 2C19. For the same compound, the GI50 came out at 4.5 µM in the assay on PC-3M, 5.7 µM in the assay with HCT-116 and 8.7 µM in the assay on U-87 MG [3]. Moreover, the result in the assay on U-87 MG [6], in the assay with U-87 MG [7], in the assay on U-87 MG [8] and in the assay with U-87 MG [9] was Active.
On to `NC(Cc1ccccc1)c1ccc(-c2ncnc3[nH]cnc23)cc1` (centres undefined), for which the IC50 amounted to 430 nM in [1] and 0.61 µM in assay [2]. Halving of growth in the assay with PC-3M (GI50) required 32 µM.
`CNCc1cccc(-c2ncnc3[nH]cnc23)c1`: the IC50 in assay [1] is 1600 nM; in assay [2], 5.5 µM. This compound also came in with a GI50 in the assay on PC-3M of over 50 µM.
Consider `NCCc1cccc(-c2ncnc3[nH]cnc23)c1`, for which the IC50 in [1] was determined as 3200 nM. In the assay on PC-3M, this compound showed a GI50 of over 50 µM.
With `CNC(c1ccc(Cl)cc1)c1ccc(-c2ncnc3[nH]cnc23)cc1` (centres undefined), the IC50 came out at 10 nM in assay [1] and 0.015 µM in assay [2]. The compound further showed a GI50 in the assay with PC-3M of 16 µM.
